Results taken from ChEMBL document CHEMBL2424622, “Development of amino-pyrimidine inhibitors of c-Jun N-terminal kinase (JNK): kinase profiling guided optimization of a 1,2,3-benzotriazole lead” (Bioorg Med Chem Lett, 2013).

Tests used:
[1] = target: Myosin light chain kinase, smooth muscle (Homo sapiens) (UniProt Q15746); test: Competitive binding affinity to MLCK (unknown origin) at 10 uM in presence of ATP relative to control
[2] = target: Hepatocyte growth factor receptor (Homo sapiens) (UniProt P08581); test: Competitive binding affinity to MET (unknown origin) at 10 uM in presence of ATP relative to control
[3] = target: T1, Ephrin type-A receptor 1 (Homo sapiens) (UniProt P21709); test: Competitive binding affinity to EPHA1 (unknown origin) at 10 uM in presence of ATP relative to control
T1 sequence (whole entry): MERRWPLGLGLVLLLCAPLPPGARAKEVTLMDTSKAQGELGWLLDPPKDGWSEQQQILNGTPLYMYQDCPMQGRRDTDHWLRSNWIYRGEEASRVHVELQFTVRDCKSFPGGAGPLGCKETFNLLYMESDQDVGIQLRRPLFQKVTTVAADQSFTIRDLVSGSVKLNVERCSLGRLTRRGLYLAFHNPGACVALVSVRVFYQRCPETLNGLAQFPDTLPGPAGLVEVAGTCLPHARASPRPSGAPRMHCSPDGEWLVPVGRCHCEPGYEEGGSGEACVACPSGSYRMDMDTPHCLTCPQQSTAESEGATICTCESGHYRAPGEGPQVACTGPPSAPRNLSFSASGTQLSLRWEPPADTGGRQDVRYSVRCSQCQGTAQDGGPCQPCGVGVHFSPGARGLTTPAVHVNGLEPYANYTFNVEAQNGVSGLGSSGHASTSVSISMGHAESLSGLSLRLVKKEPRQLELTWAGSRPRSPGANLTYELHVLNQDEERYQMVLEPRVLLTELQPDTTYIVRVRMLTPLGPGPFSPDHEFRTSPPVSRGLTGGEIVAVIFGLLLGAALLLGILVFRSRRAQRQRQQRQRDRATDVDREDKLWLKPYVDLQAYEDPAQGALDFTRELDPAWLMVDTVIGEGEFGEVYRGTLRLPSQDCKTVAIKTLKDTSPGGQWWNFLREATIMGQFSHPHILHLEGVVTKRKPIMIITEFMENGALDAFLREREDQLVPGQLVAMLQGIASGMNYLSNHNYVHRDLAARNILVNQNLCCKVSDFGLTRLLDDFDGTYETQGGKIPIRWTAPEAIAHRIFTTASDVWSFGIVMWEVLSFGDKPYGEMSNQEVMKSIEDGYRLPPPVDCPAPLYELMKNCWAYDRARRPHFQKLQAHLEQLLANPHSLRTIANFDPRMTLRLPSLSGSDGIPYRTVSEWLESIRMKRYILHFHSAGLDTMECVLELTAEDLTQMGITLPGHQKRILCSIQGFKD
How it was run: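 In vitro ATP-site competition binding assay, part of profiling against a diverse panel of 128 kinases. Each compound was tested at a single concentration of 10 µM. Kinome selectivity was summarized as S15 selectivity scores.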

[4] = target: Non-receptor tyrosine-protein kinase TYK2 (Homo sapiens) (UniProt P29597); test: Competitive binding affinity to TYK2 kinase domain 2 (unknown origin) at 10 uM in presence of ATP relative to control
Chain of Non-receptor tyrosine-protein kinase TYK2 (Homo sapiens) (P29597 whole entry, the tested form may be a part): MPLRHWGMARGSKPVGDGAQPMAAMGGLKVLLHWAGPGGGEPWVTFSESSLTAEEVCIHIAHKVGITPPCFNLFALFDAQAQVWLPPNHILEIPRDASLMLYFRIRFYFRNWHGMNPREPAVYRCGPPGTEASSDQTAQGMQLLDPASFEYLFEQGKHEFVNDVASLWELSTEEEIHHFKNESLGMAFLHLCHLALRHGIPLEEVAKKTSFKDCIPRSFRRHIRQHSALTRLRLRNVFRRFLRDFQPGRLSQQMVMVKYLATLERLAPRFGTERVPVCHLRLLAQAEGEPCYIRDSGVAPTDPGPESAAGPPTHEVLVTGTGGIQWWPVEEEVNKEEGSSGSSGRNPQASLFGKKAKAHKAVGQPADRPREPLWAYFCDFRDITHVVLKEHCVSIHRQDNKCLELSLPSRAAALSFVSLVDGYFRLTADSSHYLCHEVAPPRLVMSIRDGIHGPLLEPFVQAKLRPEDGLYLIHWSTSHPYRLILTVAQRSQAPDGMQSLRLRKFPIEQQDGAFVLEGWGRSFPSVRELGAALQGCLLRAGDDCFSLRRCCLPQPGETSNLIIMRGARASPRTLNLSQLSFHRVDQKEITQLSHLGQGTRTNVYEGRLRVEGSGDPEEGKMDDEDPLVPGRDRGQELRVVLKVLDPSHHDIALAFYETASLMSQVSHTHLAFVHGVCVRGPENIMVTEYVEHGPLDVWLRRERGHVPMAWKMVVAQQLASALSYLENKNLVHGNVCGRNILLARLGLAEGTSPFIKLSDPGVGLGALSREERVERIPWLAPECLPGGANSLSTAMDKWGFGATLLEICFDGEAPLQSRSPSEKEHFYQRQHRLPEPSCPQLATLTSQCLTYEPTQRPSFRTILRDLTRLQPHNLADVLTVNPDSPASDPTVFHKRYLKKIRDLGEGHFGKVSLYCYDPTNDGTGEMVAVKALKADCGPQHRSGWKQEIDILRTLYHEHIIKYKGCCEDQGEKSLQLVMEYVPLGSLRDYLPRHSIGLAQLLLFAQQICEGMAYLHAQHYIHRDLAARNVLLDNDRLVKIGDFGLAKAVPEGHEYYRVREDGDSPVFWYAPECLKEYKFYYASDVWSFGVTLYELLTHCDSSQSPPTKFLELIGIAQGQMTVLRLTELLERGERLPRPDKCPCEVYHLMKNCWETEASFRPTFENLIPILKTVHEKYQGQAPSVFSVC

Homo sapiens = species on record: Homo sapiens; test: Competitive binding affinity to EGFR E746 to A750 deletion mutant (unknown origin) at 10 uM in presence of ATP relative to control
How it was run: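 Screened at 10 µM in an in vitro ATP-site competition binding assay across a diverse panel of 128 kinases, with this kinase as one panel member. Readout is binding relative to control.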

[5] = target: Cyclin-dependent kinase 3 (Homo sapiens) (UniProt Q00526); test: Competitive binding affinity to CDK3 (unknown origin) at 10 uM in presence of ATP relative to control
Chain of Cyclin-dependent kinase 3 (Homo sapiens) (Q00526 whole entry, looked up): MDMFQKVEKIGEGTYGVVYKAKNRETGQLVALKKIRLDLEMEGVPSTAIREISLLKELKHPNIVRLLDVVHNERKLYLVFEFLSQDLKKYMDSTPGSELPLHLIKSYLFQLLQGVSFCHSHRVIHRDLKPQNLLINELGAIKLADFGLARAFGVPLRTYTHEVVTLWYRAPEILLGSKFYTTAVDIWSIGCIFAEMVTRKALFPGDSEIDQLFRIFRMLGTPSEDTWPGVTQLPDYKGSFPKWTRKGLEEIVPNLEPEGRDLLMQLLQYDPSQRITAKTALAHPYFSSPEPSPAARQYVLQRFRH

[6] = target: T2, Activin receptor type-1 (Homo sapiens) (UniProt Q04771); test: Competitive binding affinity to ACVR1 (unknown origin) at 10 uM in presence of ATP relative to control
T2 sequence (whole entry): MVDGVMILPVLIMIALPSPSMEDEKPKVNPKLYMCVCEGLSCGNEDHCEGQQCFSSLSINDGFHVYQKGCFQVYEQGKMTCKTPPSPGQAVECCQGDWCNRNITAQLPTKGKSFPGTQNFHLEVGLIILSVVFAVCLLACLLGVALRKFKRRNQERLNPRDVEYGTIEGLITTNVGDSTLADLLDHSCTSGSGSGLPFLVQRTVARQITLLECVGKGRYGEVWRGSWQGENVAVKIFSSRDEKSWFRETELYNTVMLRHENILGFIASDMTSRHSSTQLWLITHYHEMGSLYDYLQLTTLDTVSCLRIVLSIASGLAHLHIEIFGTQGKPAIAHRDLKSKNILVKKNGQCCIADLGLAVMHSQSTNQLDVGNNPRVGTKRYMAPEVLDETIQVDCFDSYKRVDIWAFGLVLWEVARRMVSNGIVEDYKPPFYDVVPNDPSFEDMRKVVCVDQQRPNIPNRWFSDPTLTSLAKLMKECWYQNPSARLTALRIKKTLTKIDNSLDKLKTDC

[7] = target: Protein kinase C delta type (Homo sapiens) (UniProt Q05655); test: Competitive binding affinity to PRKCD (unknown origin) at 10 uM in presence of ATP relative to control
Chain of Protein kinase C delta type (Homo sapiens) (Q05655 whole entry, looked up): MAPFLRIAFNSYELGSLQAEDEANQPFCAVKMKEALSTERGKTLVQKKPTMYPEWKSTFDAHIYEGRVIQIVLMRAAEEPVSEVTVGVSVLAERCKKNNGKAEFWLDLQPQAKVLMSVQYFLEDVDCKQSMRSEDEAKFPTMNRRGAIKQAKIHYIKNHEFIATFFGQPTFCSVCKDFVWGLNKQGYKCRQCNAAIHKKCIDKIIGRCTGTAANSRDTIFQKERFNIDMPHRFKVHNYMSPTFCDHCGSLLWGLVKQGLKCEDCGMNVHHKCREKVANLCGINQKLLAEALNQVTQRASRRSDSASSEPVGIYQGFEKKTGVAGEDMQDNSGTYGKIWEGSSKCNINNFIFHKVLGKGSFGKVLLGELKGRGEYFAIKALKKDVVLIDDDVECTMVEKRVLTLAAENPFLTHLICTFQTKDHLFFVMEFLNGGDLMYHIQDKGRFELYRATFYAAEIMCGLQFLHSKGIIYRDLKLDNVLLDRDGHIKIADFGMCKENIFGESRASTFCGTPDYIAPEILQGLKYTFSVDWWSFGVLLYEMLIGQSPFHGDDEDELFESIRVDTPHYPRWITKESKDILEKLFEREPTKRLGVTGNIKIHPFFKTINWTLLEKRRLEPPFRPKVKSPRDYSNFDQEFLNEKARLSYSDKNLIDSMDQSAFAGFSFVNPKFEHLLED

HCT-116 = test: Cytotoxicity against human HCT116 cells assessed as cell viability by WST-1 reduction assay; type: cell-based
How it was run: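 Cytotoxicity was measured in an HCT-116 cell proliferation assay as reduction of WST-1 reagent. Values are the mean of at least three experiments.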

[8] = target: Myosin-IIIa (Homo sapiens) (UniProt Q8NEV4); test: Competitive binding affinity to MYO3A (unknown origin) at 10 uM in presence of ATP relative to control

Chain of Myosin light chain kinase, smooth muscle (Homo sapiens) (Q15746 whole entry): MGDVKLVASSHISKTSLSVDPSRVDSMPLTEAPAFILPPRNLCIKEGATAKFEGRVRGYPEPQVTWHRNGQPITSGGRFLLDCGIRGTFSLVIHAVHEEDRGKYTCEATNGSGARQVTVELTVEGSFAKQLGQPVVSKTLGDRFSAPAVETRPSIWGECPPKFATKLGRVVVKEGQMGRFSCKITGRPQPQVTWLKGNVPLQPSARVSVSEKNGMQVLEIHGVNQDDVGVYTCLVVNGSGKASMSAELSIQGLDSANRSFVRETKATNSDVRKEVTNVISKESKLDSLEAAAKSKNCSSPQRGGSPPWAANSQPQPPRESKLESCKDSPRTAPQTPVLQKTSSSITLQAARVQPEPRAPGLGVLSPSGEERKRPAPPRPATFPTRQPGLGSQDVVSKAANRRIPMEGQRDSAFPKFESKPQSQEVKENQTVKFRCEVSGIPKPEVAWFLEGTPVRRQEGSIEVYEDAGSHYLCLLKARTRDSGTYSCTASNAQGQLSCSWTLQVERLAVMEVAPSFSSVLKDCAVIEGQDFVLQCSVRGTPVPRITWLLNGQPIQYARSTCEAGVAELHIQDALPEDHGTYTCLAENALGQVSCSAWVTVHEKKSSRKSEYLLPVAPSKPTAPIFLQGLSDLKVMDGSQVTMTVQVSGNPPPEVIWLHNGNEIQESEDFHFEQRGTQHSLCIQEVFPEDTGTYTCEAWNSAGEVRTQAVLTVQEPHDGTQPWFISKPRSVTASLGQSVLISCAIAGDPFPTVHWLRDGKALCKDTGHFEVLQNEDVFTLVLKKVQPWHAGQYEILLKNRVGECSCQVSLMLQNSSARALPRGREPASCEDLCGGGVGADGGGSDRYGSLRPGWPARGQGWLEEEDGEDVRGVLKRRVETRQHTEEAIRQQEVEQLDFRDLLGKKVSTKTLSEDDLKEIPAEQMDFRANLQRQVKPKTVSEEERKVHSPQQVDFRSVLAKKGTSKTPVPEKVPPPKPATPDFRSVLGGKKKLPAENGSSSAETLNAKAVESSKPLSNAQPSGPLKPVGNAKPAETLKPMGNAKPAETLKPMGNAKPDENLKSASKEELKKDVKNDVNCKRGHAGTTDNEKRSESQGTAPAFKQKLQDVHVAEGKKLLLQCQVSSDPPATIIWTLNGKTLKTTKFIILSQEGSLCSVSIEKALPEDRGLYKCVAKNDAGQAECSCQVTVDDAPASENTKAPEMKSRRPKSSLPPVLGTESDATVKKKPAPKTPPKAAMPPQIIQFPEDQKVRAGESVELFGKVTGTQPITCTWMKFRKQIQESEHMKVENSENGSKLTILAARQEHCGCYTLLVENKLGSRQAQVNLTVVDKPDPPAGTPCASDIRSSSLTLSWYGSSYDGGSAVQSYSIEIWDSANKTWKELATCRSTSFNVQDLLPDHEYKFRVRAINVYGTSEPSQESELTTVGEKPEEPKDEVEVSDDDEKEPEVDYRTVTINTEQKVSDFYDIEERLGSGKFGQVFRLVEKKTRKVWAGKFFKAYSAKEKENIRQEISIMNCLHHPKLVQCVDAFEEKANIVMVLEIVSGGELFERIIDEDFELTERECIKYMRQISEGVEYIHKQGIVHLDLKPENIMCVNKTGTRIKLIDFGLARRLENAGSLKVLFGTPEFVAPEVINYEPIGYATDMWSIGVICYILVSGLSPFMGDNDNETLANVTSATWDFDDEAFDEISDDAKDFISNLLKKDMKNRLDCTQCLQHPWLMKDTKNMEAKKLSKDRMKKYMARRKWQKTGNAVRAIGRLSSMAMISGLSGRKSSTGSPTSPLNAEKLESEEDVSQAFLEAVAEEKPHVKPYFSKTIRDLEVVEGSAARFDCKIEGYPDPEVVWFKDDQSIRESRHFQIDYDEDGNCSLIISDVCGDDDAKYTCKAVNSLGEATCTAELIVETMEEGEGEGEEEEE

Structure (SMILES) | inhibition [1] | inhibition [2] | inhibition [3] | inhibition [4] | inhibition (Homo sapiens) | inhibition [5] | inhibition [6] | inhibition [7] | IC50 (HCT-116) | inhibition [8]
O[C@H]1CC[C@H](Nc2nccc(-n3nnc4ccccc43)n2)CC1 | 88% | 97% | < 50% | < 50% | < 50% | 75% | < 50% | < 50% | 1200 nM | < 50%
N[C@H]1CC[C@H](Nc2nccc(-n3nnc4ccccc43)n2)CC1 |  |  |  |  |  |  |  |  | 770 nM | 
O=C([C@H]1CC[C@H](Nc2nccc(-n3nnc4ccccc43)n2)CC1)N1CCOCC1 |  |  |  |  |  |  |  |  | 20000 nM | 
O[C@H]1CC[C@H](Nc2nccc(-n3ncc4ccccc43)n2)CC1 | < 50% | 96% | < 50% | < 50% | 99% | < 50% | < 50% | < 50% |  | < 50%
O[C@H]1CC[C@H](Nc2nccc(-c3n[nH]c4ccccc34)n2)CC1 |  | 98% | < 50% | 86% | < 50% |  | < 50% |  |  | 
O[C@H]1CC[C@H](Nc2nccc(-n3ccc4ccccc43)n2)CC1 | 65% | 93% | < 50% | < 50% | < 50% | < 50% | < 50% | < 50% |  | < 50%
